# Experimental data pooled from the literature.
# Target: Serine/threonine-protein kinase ULK3 (ULK3, Homo sapiens, UniProt Q6PHR2)
# One construct used (Q6PHR2 1-472): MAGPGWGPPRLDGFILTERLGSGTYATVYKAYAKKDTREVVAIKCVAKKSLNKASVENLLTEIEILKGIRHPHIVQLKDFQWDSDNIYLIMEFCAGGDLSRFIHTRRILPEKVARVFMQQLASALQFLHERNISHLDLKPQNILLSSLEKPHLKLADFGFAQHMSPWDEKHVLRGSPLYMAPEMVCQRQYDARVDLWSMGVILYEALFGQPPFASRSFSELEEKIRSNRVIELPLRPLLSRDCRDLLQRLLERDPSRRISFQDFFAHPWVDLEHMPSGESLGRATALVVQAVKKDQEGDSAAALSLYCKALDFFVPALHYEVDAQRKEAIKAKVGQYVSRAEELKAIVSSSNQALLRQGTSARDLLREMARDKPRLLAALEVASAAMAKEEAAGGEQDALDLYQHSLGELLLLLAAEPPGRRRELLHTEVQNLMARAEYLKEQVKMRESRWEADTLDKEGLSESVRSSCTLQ
Structure (SMILES),observed,mode,method,concentration,measurement,value
CCCCC(=O)Nc1ccc(-c2ccc3ncn(CCC)c(=O)c3c2)cn1,binding,,competition with immobilised ligand,0.5 µM,remaining binding,99%
CN1CCN(C(=O)c2ccc(NC(=O)Nc3ccc(N(C)c4ccnc(Nc5ccc(CS(C)(=O)=O)cc5)n4)cc3)cc2)CC1,binding,,competition with immobilised ligand,1 µM,remaining binding,7.6%
C=CC(=O)N1CCC([C@@H]2CCNc3c(C(N)=O)c(-c4ccc(Oc5ccccc5)cc4)nn32)CC1,enzyme activity,inhibitor,,1 µM,inhibition,11%
C#Cc1cc(-c2cc(Nc3nc(N[C@@H](C)c4ccc(F)cn4)ncc3Cl)n[nH]2)ccc1C=O,enzyme activity,inhibitor,,0.2 µM,inhibition,57.5%
C1=C/COCc2cc(ccc2OCCN2CCCC2)Nc2nccc(n2)-c2cccc(c2)COC/1,cell-free assay,,,0.1 µM,remaining signal,57%
C=CC(=O)N1CCC[C@@H](n2nc(-c3ccc(Oc4ccccc4)cc3)c3c(N)ncnc32)C1,enzyme activity,inhibitor,,1 µM,inhibition,29%
Cc1ccc(NC(=O)c2ccnc(C(F)(F)F)c2)cc1-c1cc(OCCO)nc(N2CCOCC2)c1,binding,,competition with immobilised ligand,1 µM,remaining binding,85%
COc1ccc2oc(-c3ccc4nc(N)oc4c3)c/c(=N\c3ccccc3NC(=O)CCN)c2c1,binding,,,1 µM,remaining binding,96%
